From ChEMBL document CHEMBL1687758, “Azithromycin alters macrophage phenotype and pulmonary compartmentalization during lung infection with Pseudomonas” (2010)
The source made the active and inactive calls. No cut-off for these calls is given here.

How the values were obtained:
[1] = tested on: Pseudomonas aeruginosa; assay: Antibacterial activity against Pseudomonas aeruginosa M57-15 infected in C57BL/6 mouse assessed as increase of host survival time at 0.16 g/kg, po measured up to 14 days; type: functional, organism-based
In short: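 For survival, mice received 1.3 × 10^6 CFU (1× LD50) intratracheally in agarose beads under isoflurane. Daily oral gavage of 0.16 g/kg in 2% methylcellulose, or vehicle, began 4 days before infection. Survival curves were compared by log-rank.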

[2] = tested on: Mus musculus; assay: Immunomodulatory activity in Pseudomonas aeruginosa M57-15 infected C57BL/6 mouse lung assessed as CD11b+c- cell expression level in lung lavage fluid at 0.16 g/kg, po measured after 3 days by flow cytometry (reference value: 1.20 +/- 0.41 %); type: functional
In short: (§1)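 Oral gavage of 0.16 g/kg daily (2% methylcellulose vehicle) began 4 days before intratracheal bead infection (1 × 105 to 2 × 10^5 CFU). On days 3, 7 and 14, cells were taken from lavage (0.3 mM EDTA buffer) and from collagenase/DNase lung digest (1 h, 37°C). Cells were stained for CD11b, CD11c, Gr-1, CD4, CD80, MHC-II and MR, with more than 50,000 events acquired. Counts were gated percent × manual cell count.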

[3] = tested on: Mus musculus; assay: Immunomodulatory activity in Pseudomonas aeruginosa M57-15 infected C57BL/6 mouse lung assessed as increase of MHC2 expression in CD11b+ Gr1+ cells in lung digest at 0.16 g/kg, po measured after 7 days by flow cytometry; type: functional, organism-based; in short: as §1
[4] = tested on: Mus musculus; assay: Immunomodulatory activity in Pseudomonas aeruginosa M57-15 infected C57BL/6 mouse lung assessed as decrease of TNFalpha production in CD11b+ cells in lung lavage fluid at 0.16 g/kg, po measured after 7 days by flow cytometry; type: functional, organism-based
In short: (§2)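 The first 1-ml lavage wash was frozen at −80°C. Samples diluted 5-fold were incubated 3 h at room temperature with capture beads for a cytometric bead array (IL-12p70, CCL2, TNF-α, IL-10, IFN-γ, IL-6) plus a PE-conjugated detection antibody. Fluorescence was read by flow cytometry against standard curves. Mice had daily oral 0.16 g/kg from 4 days before intratracheal infection.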

[5] = tested on: Pseudomonas aeruginosa; assay: Antibacterial activity against Pseudomonas aeruginosa M57-15 infected in C57BL/6 mouse assessed as effect on bacterial burden at 0.16 g/kg, po measured up to 14 days; type: functional, organism-based
In short: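 Mice got 0.16 g/kg in 2% methylcellulose by daily oral gavage, starting 4 days before infection, or vehicle. Infection was intratracheal with bead-embedded bacteria, 1 × 105 to 2 × 10^5 CFU (about LD10). On days 0, 3, 7 and 14, aliquots of lung lavage and digest were plated on Pseudomonas selection agar and CFU counted manually after overnight growth.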

[6] = tested on: Mus musculus; assay: Immunomodulatory activity in Pseudomonas aeruginosa M57-15 infected C57BL/6 mouse lung assessed as increase of CD80 expression in CD11b+ Gr1+ cells in lung digest at 0.16 g/kg, po measured after 7 days by flow cytometry; type: functional, organism-based; in short: as §1
[7] = tested on: Mus musculus; assay: Immunomodulatory activity in Pseudomonas aeruginosa M57-15 infected C57BL/6 mouse lung assessed as CD11b+c+ cell expression level in lung lavage fluid at 0.16 g/kg, po measured after 14 days by flow cytometry (reference value: 5.42 +/- 5.34 %); type: functional; in short: as §1
[8] = tested on: Mus musculus; assay: Immunomodulatory activity in Pseudomonas aeruginosa M57-15 infected C57BL/6 mouse lung assessed as effect on CD11b+ cells infiltration in lung lavage fluid at 0.16 g/kg, po measured after 7 days by flow cytometry; type: functional, organism-based; in short: as §1
[9] = tested on: Mus musculus; assay: Immunomodulatory activity in Pseudomonas aeruginosa M57-15 infected C57BL/6 mouse lung assessed as CD11b-c+ cell expression level in lung lavage fluid at 0.16 g/kg, po measured after 7 days by flow cytometry (reference value: 72.59 +/- 16.30 %); type: functional; in short: as §1
[10] = tested on: Mus musculus; assay: Immunomodulatory activity in Pseudomonas aeruginosa M57-15 infected C57BL/6 mouse lung assessed as increase of CD80 expression in CD11b+ Gr1+ cells in alveolar space at 0.16 g/kg, po measured after 7 days by flow cytometry; type: functional, organism-based; in short: as §1
[11] = tested on: Mus musculus; assay: Immunomodulatory activity in Pseudomonas aeruginosa M57-15 infected C57BL/6 mouse lung assessed as CD11b+c- cell expression level in lung digest at 0.16 g/kg, po measured after 14 days by flow cytometry (reference value: 21.97 +/- 3.51 %); type: functional; in short: as §1
[12] = tested on: Mus musculus; assay: Immunomodulatory activity in Pseudomonas aeruginosa M57-15 infected C57BL/6 mouse lung assessed as CD11b+c+ cell expression level in lung digest at 0.16 g/kg, po measured after 14 days by flow cytometry (reference value: 6.6 +/- 1.86 %); type: functional; in short: as §1
[13] = tested on: Mus musculus; assay: Immunomodulatory activity in Pseudomonas aeruginosa M57-15 infected C57BL/6 mouse lung assessed as CD11b+c+ cell expression level in lung digest at 0.16 g/kg, po measured after 7 days by flow cytometry (reference value: 5.16 +/- 1.09 %); type: functional; in short: as §1
[14] = tested on: Mus musculus; assay: Immunomodulatory activity in Pseudomonas aeruginosa M57-15 infected C57BL/6 mouse lung assessed as decrease of IL-12p70 production in CD11b+ cells in lung lavage fluid at 0.16 g/kg, po measured after 7 days by flow cytometry; type: functional, organism-based; in short: as §2
[15] = tested on: Mus musculus; assay: Immunomodulatory activity in Pseudomonas aeruginosa M57-15 infected C57BL/6 mouse lung assessed as CD11b+c+ cell expression level in lung digest at 0.16 g/kg, po measured after 3 days by flow cytometry (reference value: 8.63 +/- 0.53 %); type: functional; in short: as §1
[16] = tested on: Mus musculus; assay: Immunomodulatory activity in Pseudomonas aeruginosa M57-15 infected C57BL/6 mouse lung assessed as CD11b+c- cell expression level in lung lavage fluid at 0.16 g/kg, po measured after 7 days by flow cytometry (reference value: 1.13 +/- 0.30 %); type: functional; in short: as §1
[17] = tested on: Mus musculus; assay: Immunomodulatory activity in Pseudomonas aeruginosa M57-15 infected C57BL/6 mouse lung assessed as increase of mannose receptor expression in CD11b+ Gr1+ cells in alveolar space at 0.16 g/kg, po measured after 7 days by flow cytometry; type: functional, organism-based; in short: as §1
[18] = tested on: Mus musculus; assay: Immunomodulatory activity in Pseudomonas aeruginosa M57-15 infected C57BL/6 mouse lung assessed as CD11b-c+ cell expression level in lung lavage fluid at 0.16 g/kg, po measured after 3 days by flow cytometry (reference value: 47.01 +/- 33.74 %); type: functional; in short: as §1
[19] = tested on: Mus musculus; assay: Immunomodulatory activity in Pseudomonas aeruginosa M57-15 infected C57BL/6 mouse lung assessed as decrease of IL-6 production in CD11b+ cells in lung lavage fluid at 0.16 g/kg, po measured after 7 days by flow cytometry; type: functional, organism-based; in short: as §2
[20] = tested on: Mus musculus; assay: Immunomodulatory activity in Pseudomonas aeruginosa M57-15 infected C57BL/6 mouse lung assessed as CD11b-c+ cell expression level in lung digest at 0.16 g/kg, po measured after 3 days by flow cytometry (reference value: 19.71 +/- 3.89 %); type: functional; in short: as §1
[21] = tested on: Mus musculus; assay: Immunomodulatory activity in Pseudomonas aeruginosa M57-15 infected C57BL/6 mouse lung assessed as CD11b+c- cell expression level in lung digest at 0.16 g/kg, po measured after 7 days by flow cytometry (reference value: 17.07 +/- 4.84 %); type: functional; in short: as §1
[22] = tested on: Mus musculus; assay: Immunomodulatory activity in Pseudomonas aeruginosa M57-15 infected C57BL/6 mouse lung assessed as up-regulation of MHC2 expression in CD11+ Gr1- cells in lung digest at 0.16 g/kg, po measured after 7 days by flow cytometry; type: functional, organism-based; in short: as §1

For `CC[C@H]1OC(=O)[C@H](C)[C@@H](O[C@H]2C[C@@](C)(OC)[C@@H](O)[C@H](C)O2)[C@H](C)[C@@H](O[C@@H]2O[C@H](C)C[C@H](N(C)C)[C@H]2O)[C@](C)(O)C[C@@H](C)CN(C)[C@H](C)[C@@H](O)[C@]1(C)O` [AZITHROMYCIN], the Activity [1] was “inactive”, the Activity [2] was 0.42% and the Activity [3] was “Active”. For the same molecule, the Activity [4] was “Active”, the Activity [5] was “inactive” and the Activity [6] was “Active”. The Activity [7] was 5.25%, the Activity [8] was “Active” and the Activity [9] was 38.47%. For the same molecule, the Activity [10] was “Active”, the Activity [11] was 15.55% and the Activity [12] was 4.31%. The Activity [13] was 17.1%, the Activity [14] was “inactive” and the Activity [15] was 7.44%. For the same molecule, the Activity [16] was 13.3%, the Activity [17] was “Active” and the Activity [18] was 34.84%. The Activity [19] was “Active”, the Activity [20] was 20.92% and the Activity [21] was 16.83%. The Activity [22] was “Active”.
